From PubChem BioAssay
A selection: hits, their analogues and other compounds. The true share with any hit is near 3.4%.
ANO1 activ = activators or potentiators of mouse TMEM16A chloride channel | Q8BHY3 | HEK293 TMEM16A/YFP-H148Q/I152L, iodide quench fluorescence; stronger effect = lower value | B-score at 10 µM | actives 0.3% (n = 340,000) | AID 623877;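 active = fluorescence-ratio B-score plate-corrected deviation score at least 3 library SD below zero, with starting fluorescence score within 5 deviations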;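 note: channel opened by trigger with iodide after compound preincubation; score built on the fluorescence ratio of max minus min over baseline; more negative score means more quench and so TMEM16A activation or potentiation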
MIN6 prolif = MIN6 beta-cell proliferation induction | proliferation, % at 10 µM | actives 0.29% (n = 330,000) | AID 2380 | MIN6 cells proliferation, ATPlite luminescence, 48 h; cells starved in 0.2% serum; 100% = growth in 10% serum;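 active = compounds whose signal lies at least 3.5 SD above the mean of all wells on their plate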;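 note: 0% = DMSO-treated cells in low-serum medium and 100% = 10% serum control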
TMEM16A inh = blocks the mouse calcium-activated chloride channel TMEM16A; actives 1.2% (n = 310,000); Q8BHY3; AID 588511; normalized B-score (activity score, 25-100; higher = stronger inhibition) at 10 µM; HEK293 TMEM16A/YFP iodide influx fluorescence, ionomycin;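 active = ratio plate-corrected score three or more library SD toward inhibition, starting fluorescence score within five deviations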;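 note: score derived from kinetic fluorescence span divided by baseline fluorescence per well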
HTR2A ag = activates the mouse 5-HT2A serotonin receptor. P35363. CHO-K1 mHTR2A beta-arrestin complementation, luminescence; percent of 30 µM serotonin response. activation, % at 7.6 µM. actives 0.66% (n = 360,000). AID 624169;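 active = activation above a run cutoff, the mean activation of all tested compounds plus 3 SD, cut at about 14% in these data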;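 note: 0% = plate median of compound wells and 100% = 30 µM serotonin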
Target sequence (P35363 whole entry, looked up): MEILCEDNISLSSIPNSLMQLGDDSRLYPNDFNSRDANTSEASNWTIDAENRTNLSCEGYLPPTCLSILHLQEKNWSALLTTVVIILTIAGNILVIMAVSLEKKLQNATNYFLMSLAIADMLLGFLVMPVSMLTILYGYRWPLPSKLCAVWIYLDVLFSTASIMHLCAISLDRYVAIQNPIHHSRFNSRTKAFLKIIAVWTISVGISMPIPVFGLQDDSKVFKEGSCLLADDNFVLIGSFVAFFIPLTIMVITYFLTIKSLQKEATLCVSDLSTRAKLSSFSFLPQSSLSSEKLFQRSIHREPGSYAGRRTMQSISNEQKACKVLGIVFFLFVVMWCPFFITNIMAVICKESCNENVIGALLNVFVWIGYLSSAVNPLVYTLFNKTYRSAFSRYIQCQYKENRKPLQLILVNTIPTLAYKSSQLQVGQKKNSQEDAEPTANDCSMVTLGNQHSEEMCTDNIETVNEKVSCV
MC4R antagonist = human MC4R antagonism in cAMP assay; actives 0.48% (n = 360,000); P32245; MC4R-expressing cells, MTII-stimulated cAMP, LANCE TR-FRET; inhibition, % at 6.5 µM; AID 540295;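 active = inhibition above its plate's cutoff, the mean of tested wells on that plate plus 3 SD, cut at about 29% in these data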;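 note: 0% = Melanotan II alone and 100% = Melanotan II plus saturating MCL0020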
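material = U2OS cells stably expressing human melanocortin 4 receptor (MC4R) | also added = Melanotan II challenge | dosing = single nominal compound dose of 6.5 µM | detection = TR-FRET with Eu-cAMP and labeled anti-cAMP, 671 nm | replication = singlicate | timing = compound 30 min, challenge 1 h, detection 1 h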
MC4R ag barr = human MC4R agonism via beta-arrestin; activation, % at 8.9 µM; AID 540308; P32245; U2OS MC4R beta-arrestin complementation, luminescence; percent of melanotan II response, DMSO zero; actives 0.98% (n = 360,000);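 active = activation above a per-plate cutoff, the mean activation of sample wells on that plate plus 3 SD, cut at about 8% in these data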
* hit, by the source's call; i = inactive; . = not tested or not shown.

SMILES | ANO1 activ | MIN6 prolif | TMEM16A inh | HTR2A ag | MC4R antagonist | MC4R ag barr
COc1ccc2cc3cc(C(=O)Nc4ccccc4N4CCN(C)CC4)oc3nc2c1 | i | -4 | i | 16* | -2 | -2
FC(F)(F)c1cccc(N2CCN(C(=S)NC3CCCC3)CC2)c1 | i | -4 | i | 2 | 11 | 8.3*
Cc1ccc(S(=O)(=O)N2CCC(=O)N([C@H](COCc3ccc(C(F)(F)F)cc3)Cc3ccccc3)CC2)cc1 | . | . | . | -1 | . | .
CC1=NN(c2nc(-c3ccc(C)cc3)cs2)C(=O)C1N=Nc1ccc(C(N)=O)cc1 (stereo unspecified) | -16* | . | i | -2 | 2 | 0
O=[N+]([O-])c1ccc(NS(=O)(=O)c2ccc(Cl)c(Cl)c2)cc1 | . | . | . | -4 | . | .
NS(=O)(=O)c1ccc(CCNC(=O)c2ccc(OCC3CCCO3)cc2)cc1 (stereo unspecified) | i | 0 | i | -3 | 6 | 0
CCCCOc1ccc(S(=O)(=O)Nc2cc(OC)ccc2OC)cc1 | i | -5 | 25* | -3 | -8 | 0
Cc1cnc2ccc(F)cc2c1 | . | . | . | -4 | . | .
COc1ccc(-c2c(-c3cc(OC)cc(OC)c3)n(C)c3ccc(Br)cc23)cc1 | i | -3 | . | -1 | 3 | -2
COc1ccc(NC(=O)c2cc(-c3ccccc3O)n[nH]2)cc1Cl | i | -6 | i | 7 | -9 | 1
CCOC(=O)N1CCN(S(=O)(=O)c2ccc3c(c2)CCN3C(=O)C2CC2)CC1 | -18* | -3 | i | 0 | 8 | 1
CN(Cc1ccc(Cl)cc1)C(=O)COC(=O)c1ccc(-c2ccc(O)cc2)cc1 | i | -3 | . | -5 | 2 | -2
CCOC(=O)C1CCN(S(=O)(=O)c2cccc(-c3cn4ccccc4n3)c2)CC1 | i | -3 | 25* | 3 | -3 | -3
O=C(Nc1ccc(C(=O)N2CCN(c3ccc(Cl)cc3)CC2)cc1)C1=CSCCO1 | i | -3 | i | -2 | -3 | -1
O=[N+]([O-])c1ccc(-c2nn(-c3ccccc3)cc2/C=N/n2c(-c3ccncc3)n[nH]c2=S)cc1 | i | -6 | 25* | 12 | 10 | 1
Cc1cc(C)cc(N(CCC#N)C(=O)COC(=O)c2nc3nc(C)cc(C)n3n2)c1 | i | 5 | i | 10 | 7 | -1
COc1ccc(C(CNC(=O)CNC(=O)c2cccc(F)c2)N2CCOCC2)cc1 (stereo unspecified) | . | . | . | 3 | -2 | 1
O=C(Nc1ncc(Cc2ccc(SC(F)F)cc2)s1)c1ccc(OC(F)F)cc1 | i | -6 | i | -4 | 11 | 33*
COC(=O)Nc1nnc(COc2ccccc2)s1 | i | -1 | i | 1 | -2 | -1
CCOC(=O)C1CCN(S(=O)(=O)c2ccc3c(c2)CC(C)N3C(=O)C2CCC2)CC1 (stereo unspecified) | i | -2 | 25* | 5 | -1 | 1
CCOc1ccc(N/C=C/C(=O)c2ccc(OC)cc2)c([N+](=O)[O-])c1 | i | -3 | i | 1 | 12 | -1
CCOc1ccc(C(=O)Cc2cc(OC)c(OC)cc2[N+](=O)[O-])cc1 | i | 1 | i | 3 | -3 | 12*
O=C(CC(O)c1ccncc1)c1ccccc1O (stereo unspecified) | i | . | . | 6 | 20 | -1
CCC(=O)N1c2ccc(S(=O)(=O)CCC(=O)Nc3nccs3)cc2CC1C (stereo unspecified) | -8.9* | 0 | i | 4 | -6 | 1
CSc1ccc(CNC(=O)C2(C)CCCN(C(C)=O)C2)cc1 (stereo unspecified) | . | . | . | 7 | 6 | -1
SMILES | ANO1 activ | MIN6 prolif | TMEM16A inh | HTR2A ag | MC4R antagonist | MC4R ag barr
Cc1ccc2nc(NC(=O)CCNS(=O)(=O)c3cccs3)sc2c1 | i | -3 | i | -2 | 3 | 0
Cc1cccc(C)c1NC(=O)C1(C)CSCC(=O)N1CCCn1ccnc1 (stereo unspecified) | . | . | . | 3 | . | .
CC(C)CCNC(=O)NC(=O)CSc1nnc(-c2ccccc2Br)o1 | i | 0 | i | 1 | 9 | 8.4*
CC(C)NS(=O)(=O)c1ccc(NC(=O)C(C)Oc2ccc(C(=O)c3ccccc3)cc2)cc1 (stereo unspecified) | i | -2 | 100* | 1 | 0 | -3
COc1ccc2[nH]c(=O)c(CN(C3CCCCC3)C(c3nnnn3Cc3ccco3)C(C)C)cc2c1 (stereo unspecified) | i | -4 | 100* | -1 | -4 | -1
CC(C)[C@@H]1CN=C(N)N1C[C@@H]1CCCN1C[C@H](C)N1C[C@@H](Cc2ccccc2)N(CCc2ccc(Cl)c(Cl)c2)C1=N | . | 1 | . | -5 | 12 | 5
COc1ccc(C(C)=O)cc1CC(=O)Nc1cccc(S(=O)(=O)N2CCOCC2)c1 | i | 1 | . | 12 | 1 | 0
CC(C)COc1cccc(-c2cc(C(=O)N/N=C/c3ccncc3)c3ccccc3n2)c1 | i | -7 | i | 0 | 17 | 9.6*
O=C(Cn1c2ccccc2c2nc3n(c(=O)c21)CCS3)Nc1ccccc1 | -32* | 0 | i | 1 | 1 | -4
COc1ccccc1NC(=O)c1cc2cc(Br)ccc2oc1=N | i | -3 | i | 6 | -6 | 8.3*
CCCCNC(=O)c1ccc2c(c1)N(C)C(=O)c1ccccc1S2 | i | 2 | i | -7 | 7 | 0
COc1cccc(-c2ccc3nnc(SCC(=O)N4CCCC4)n3n2)c1 | -4.7* | -2 | i | -3 | 3 | -4
COC(=O)C(Nc1ccccc1Cl)(c1cc(C)c(O)c(C)c1)C(F)(F)F (stereo unspecified) | i | -6 | 100* | -4 | 13 | -1
O=C(NCCc1ccccc1)N1c2ccccc2Sc2ccccc21 | i | 0 | 100* | -7 | 18 | 1
Cc1noc(C)c1NC(=O)N1C[C@H](O)COC[C@H]2O[C@@H](CC(=O)NCC3CCCCC3)CC[C@@H]21 | . | . | . | 2 | . | .
CCN(CC)C(=O)c1cccc(-c2csc(C(C)(O)c3cccc(F)c3)n2)c1 (stereo unspecified) | . | . | . | 1 | 8 | 1
CC(=O)Nc1cc(-c2ccccc2F)cn2c(-c3ccccc3)cnc12 | . | . | . | -7 | 10 | 8.3*
O=C(COC(=O)/C=C/c1ccccc1)NC(=O)NCc1ccccc1 | i | -1 | . | 9 | -4 | 2
Cc1ccc(NC(=O)CN(C)C(=O)COC(=O)CNS(=O)(=O)c2ccc(Br)cc2Cl)cc1 | -8.1* | -1 | i | -6 | 7 | -4
O=C(CSc1n[nH]c(=O)[nH]c1=O)N1CCCCCC1 | i | 0 | i | -1 | 1 | -1
C=CC(n1cncn1)C(O)(c1ccccc1)c1ccccc1 (stereo unspecified) | i | 1 | i | 0 | 2 | -2
